Drawing on ChEMBL document CHEMBL3044956, “Nematicidal and antifungal activities of annonaceous acetogenins from Annona squamosa against various plant pathogens” (J Agric Food Chem, 2011), this text covers LC50 and mortality for seven compounds.

SMILES strings stand for the structures. ≈ marks a conversion by molar mass, not a printed value.

Holding throughout (type): functional
The test system of experiment [1] is Bursaphelenchus xylophilus. In words: Nematicidal activity against second juvenile stage (J2) of Bursaphelenchus xylophilus assessed as mortality after 2 days by microtiter plate assay method (Beneficial crop Pine). As to conditions: 48 h. In short, it runs like this:
(§1)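 Pine wood nematodes reared on B. cinerea mycelia on PDA for 7 days at 28 °C. J2s collected in 0.01% Triton X-100 water and tested in microtiter plates. Compounds in DMSO or MeOH, solvent ≤1%; solvent-only controls. Concentrations 0.004–1 μg/mL. Mortality Abbott-corrected; LC50 by probit. Two runs, three replicates each.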

For experiment [2], the system named is Bursaphelenchus xylophilus. Description: Nematicidal activity against second juvenile stage (J2) of Bursaphelenchus xylophilus assessed as mortality at >0.33 ug/ml after 2 days by microtiter plate assay method (Beneficial crop Pine). In short, it runs like this: as §1
The subject of experiment [3] is Meloidogyne incognita. In words: Nematicidal activity against second juvenile stage (J2) of Meloidogyne incognita (root-knot nematode) assessed as mortality incubated in the dark at 28 degC after 3 days by light microscopy (benficial crop Tomato). As to conditions: 72 h. The gist of the method: (§2)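 M. incognita eggs taken from infected tomato roots with hypochlorite and J2s hatched in Baermann funnels at 28 °C. J2s from the first 3 days kept in 0.01% Tween 20 water and used within 24 h. About 100 J2s per well; stock added 1:100 in DMSO or MeOH (≤1%). Plates kept shaking in the dark at 28 °C, scored by microscope at 1, 2 and 3 days. Mortality Abbott-corrected. Two runs, three replicates each.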

The test system of experiment [4] is Meloidogyne incognita. In words: Nematicidal activity against second juvenile stage (J2) of Meloidogyne incognita (root-knot nematode) assessed as mortality incubated in the dark at 28 degC after 2 days by light microscopy (benficial crop Tomato). As to conditions: 48 h. The gist of the method: as §2
In experiment [5] the test system is Meloidogyne incognita. Description: Nematicidal activity against second juvenile stage (J2) of Meloidogyne incognita (root-knot nematode) assessed as mortality incubated in the dark at 28 degC after 1 day by light microscopy (benficial crop Tomato). The note with it: 24 h. In short, it runs like this:
as §2

As for `CCCCCCCCCC[C@@H](O)[C@H]1CC[C@H]([C@H](O)CCCCCCCCCCCCCCC2=C[C@H](C)OC2=O)O1` (relative stereo) [REL-ANNOTEMOYIN-1], the LC50 in experiment [1] came to 0.947 µg/mL. For `CCCCCCCCCCCC[C@@H](O)[C@H]1CC[C@H]([C@H](O)CCCCCCCCCCCCC2=C[C@H](C)OC2=O)O1` (relative stereo) [REL-SOLAMIN], the LC50 in experiment [1] was more than 1 µg/mL. As for `CCCCCCCCCC[C@H](O)[C@H]1CC[C@H]([C@H]2CC[C@H]([C@H](O)CCCCCCCCCCC3=C[C@H](C)OC3=O)O2)O1` (relative stereo) [REL-SQUAMOCIN-J], the mortality in experiment [2] is on record as 100%. Further, the LC50 in experiment [1] was 0.025 µg/mL. As for `CCCCCCCCCC[C@@H](O)[C@H]1CC[C@H]([C@H]2CC[C@H]([C@H](O)CCCCCCCCCCC3=C[C@H](C)OC3=O)O2)O1` (relative stereo) [REL-SQUAMOCIN-K], the mortality in experiment [2] is listed as 100%. Besides, in experiment [1], the 50% lethal concentration (LC50) was determined as 0.039 µg/mL. On the same counts, the results for `CCCCCCCCCC[C@H](O)[C@H]1CC[C@H]([C@H]2CC[C@H]([C@H](O)CCCCCCCCCCCCC3=C[C@H](C)OC3=O)O2)O1` [BULLANIN] are 100% and 0.018 µg/mL.

With `O=C/C=C/c1ccccc1` [CINNAMALDEHYDE], the LC50 turned out to be 12.2 µg/mL (≈ 92.6 µM) with Meloidogyne incognita [3], 13.9 µg/mL (≈ 105 µM) in the experiment with Meloidogyne incognita [4] and 15.1 µg/mL (≈ 115 µM) in the experiment with Meloidogyne incognita [5]. `CCCCCCCCCC[C@@H](O)[C@H]1CC[C@H]([C@H]2CC[C@H]([C@H](O)CCCCCCCCCCCCC3=C[C@H](C)OC3=O)O2)O1` [ISODESAACETYLUVARICIN]: the mortality in experiment [2] was 100%. Besides, the LC50 in experiment [1] came out at 0.024 µg/mL.
